According to ChEMBL document CHEMBL1128398, “Structure-activity relationship of alpha-galactosylceramides against B16-bearing mice” (1995):

Columns and labels:
[1] = tested on: B16; assay: Tumor Growth Inhibitory effect (TGIR) on mice subcutaneously inoculated with B16 cells (compound plus MMC); type: functional, Mus musculus; parameters: concentration or dose not given beside the values
Method in brief: (§1)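 Groups of six female BDF1 mice received B16 melanoma (1 × 10^6 cells/mouse) s.c. on day 0. AGL analogues were given i.v. at 100 μg/kg on days 1, 5 and 9, and MMC at 5 mg/kg i.p. on day 1; controls were untreated. Tumor volume (length × width × height/2, by callipers) was read on days 8, 12, 16 and 20. TGIR = [1 − mean test volume/mean control volume] × 100, and the maximum value is reported.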

[2] = species: Homo sapiens; assay: Lymphocyte Proliferation Stimulatory effect on human umbilical cord blood at 10 ng/mL and measured for [3H]TdR (tritium-thymidine) uptake (percent of control); type: functional
Method in brief: (§2)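 Mononuclear cells were isolated from human peripheral blood or umbilical cord blood and plated at 1 × 10^5 cells/well in RPMI 1640 with 10% autologous plasma, with compound. After 4 days of incubation, a 6 h [3H]TdR pulse was given and uptake was counted by scintillation. Run in triplicate.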

[3] = tested on: B16; assay: Tumor Growth Inhibitory effect (TGIR) on mice subcutaneously inoculated with B16 cells (chemotherapeutic agent, mitomycin C (MMC)); type: functional, Mus musculus; parameters: concentration or dose not given beside the values; method in brief: as §1
[4] = species: Homo sapiens; assay: Lymphocyte Proliferation Stimulatory effect on human peripheral blood at 10 ng/mL and measured for [3H]TdR (tritium-thymidine) uptake (percent of control); type: functional; method in brief: as §2
[5] = species: Mus musculus; assay: Lymphocyte Proliferation Stimulatory effect was tested on mouse spleen cells and evaluated for at 6 h [3H]TdR (tritium-thymidine) pulse and uptake into cells at 100 ng/mL; type: functional
Method in brief: (§3)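 BALB/c spleen cells (2 × 10^5 cells/well, no stimulator cells) were cultured in 10% FCS RPMI 1640 with compound at 37 °C in 5% CO2 for 2–3 days. A 6 h [3H]TdR pulse followed, and uptake was counted by liquid scintillation. Run in triplicate.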

[6] = species: Homo sapiens; assay: Lymphocyte Proliferation Stimulatory effect on human umbilical cord blood at 1 ng/mL and measured for [3H]TdR (tritium-thymidine) uptake (percent of control); type: functional; method in brief: as §2
[7] = species: Homo sapiens; assay: Lymphocyte Proliferation Stimulatory effect on human peripheral blood at 100 ng/mL and measured for [3H]TdR (tritium-thymidine) uptake (percent of control); type: functional; method in brief: as §2
[8] = species: Homo sapiens; assay: Lymphocyte Proliferation Stimulatory effect on human peripheral blood at 1 ng/mL and measured for [3H]TdR (tritium-thymidine) uptake (percent of control); type: functional; method in brief: as §2
[9] = species: Homo sapiens; assay: Lymphocyte Proliferation Stimulatory effect on human umbilical cord blood at 100 ng/mL and measured for [3H]TdR (tritium-thymidine) uptake (percent of control); type: functional; method in brief: as §2
[10] = tested on: Mus musculus; assay: Compound is administered at days 6, 10, and 14.Tumor volume of each mouse is measured on days 8, 12, 16 and 20(compound alone (single)); type: functional
[11] = species: Mus musculus; assay: Lymphocyte Proliferation Stimulatory effect on Allogenic MLR at 100 ng/mL and measured for [3H]-TdR (tritium-thymidine) uptake (percent of control); type: functional
Method in brief: (§4)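 Responders were BALB/c spleen cells and stimulators were C57BL/6 spleen cells pretreated with MMC (50 μg/mL, 30 min). Both were plated at 1 × 10^5 cells in 10% FCS RPMI 1640, with compounds added at plating. Culture was at 37 °C in 5% CO2 for 2–3 days, then a 6 h [3H]TdR pulse with scintillation counting. Run in triplicate.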

[12] = tested on: B16; assay: Tumor Growth Inhibitory effect (TGIR) on mice subcutaneously inoculated with B16 cells (compound alone (single)); type: functional, Mus musculus; parameters: concentration or dose not given beside the values; method in brief: as §1
[13] = tested on: Mus musculus; assay: Compound is administered at days 6, 10, and 14.Tumor volume of each mouse is measured on days 8, 12, 16 and 20(chemotherapeutic agent, mitomycin C (MMC)); type: functional
[14] = species: Mus musculus; assay: Lymphocyte Proliferation Stimulatory effect was tested on mouse spleen cells and evaluated for at 6 h [3H]TdR (tritium-thymidine) pulse and uptake into cells at 10 ng/mL; type: functional; method in brief: as §3
[15] = species: Mus musculus; assay: Lymphocyte Proliferation Stimulatory effect on Allogenic MLR at 10 ng/mL and measured for [3H]TdR (tritium-thymidine) uptake (percent of control); type: functional; method in brief: as §4
[16] = species: Mus musculus; assay: Lymphocyte Proliferation Stimulatory effect was tested on mouse spleen cells and evaluated for at 6 h [3H]TdR (tritium-thymidine) pulse and uptake into cells at 1 ng/mL; type: functional; method in brief: as §3
[17] = species: Mus musculus; assay: Lymphocyte Proliferation Stimulatory effect on Allogenic MLR at 0.1 ng/mL and measured for [3H]TdR (tritium-thymidine) uptake (percent of control); type: functional; method in brief: as §4
[18] = species: Mus musculus; assay: Lymphocyte Proliferation Stimulatory effect on Allogenic MLR at 1 ng/mL and measured for [3H]TdR (tritium-thymidine) uptake (percent of control); type: functional; method in brief: as §4
[19] = tested on: Mus musculus; assay: Compound is administered at days 6, 10, and 14.Tumor volume of each mouse is measured on days 8, 12, 16 and 20(compound plus MMC); type: functional
[20] = species: Mus musculus; assay: Lymphocyte Proliferation Stimulatory effect on Allogenic MLR at 1 ng/tritium-thymidine) uptake (percent of control); type: functional; method in brief: as §4

Row | Compound | Control [1] [%] | Control [2] [%] | Tumor growth inhibition ratio (max TGIR) [3] [%] | Control [4] [%] | Control [5] [%] | Control [6] [%] | Control [7] [%] | Control [8] [%] | Control [9] [%] | Control [10] [%] | Control [11] [%] | Control [12] [%] | Control [13] [%] | Control [14] [%] | Control [15] [%] | Control [16] [%] | Control [17] [%] | Control [18] [%] | Control [19] [%] | Control [20] [%]
1 | CCCCCCCCCCCCCCCCCCCCCCCC[C@@H](O)C(=O)N[C@@H](CO[C@H]1O[C@@H](CO)[C@H](O)[C@H](O)[C@@H]1O)[C@H](O)[C@H](O)CCCCCCCCCCCCCC | 97.7 | 582 | 87.3 | 352 | 620 | 382 | 470 | 332 | 586 | 69.8 | 280 | 92.8 | 67.6 | 437 | 250 | 203 | 118 | 180 | 85 | 
2 | CCCCCCCCCCCCCCCCCCCCCCCCCC(=O)N[C@@H](CO[C@H]1O[C@H](CO)[C@H](O)[C@H](O)[C@H]1O)[C@H](O)[C@H](O)CCCCCCCCCCCCCC [RGI-7000] | 86.7 | 663 | 67.6 | 389 |  | 398 | 590 | 356 | 581 |  | 283 | 53.8 |  |  | 251 |  | 125 |  |  | 200
